Results reported in ChEMBL document CHEMBL1145688, “New sesquiterpene hydroquinones from a Taiwanese marine sponge Polyfibrospongia australis” (J Nat Prod, 1997).
Values after ≈ are worked out from the molar mass of the structure shown.

Key:
Assay type in all cases: functional, cell-based
[1] = test system: P388; assay: Cytotoxicity against mouse P388 cells after 3 days by MTT assay; details: P388, 72 h
Procedure, shortened: (§1)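 Modified MTT colorimetric assay. Cells seeded at 1000 cells/well and exposed to twofold serial dilutions of compound. Incubation ran 6 days for A-549 and 3 days for KB-16 and P-388. MTT (1 mg/mL) was then added for 5 h at 37 °C, formazan dissolved in DMSO, and absorbance read at 540 nm. IC50 is the concentration giving a 50% absorbance reduction versus untreated cells.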

[2] = test system: A549; assay: Cytotoxicity against human A549 cells after 6 days by MTT assay; details: A549, 144 h; procedure, shortened: as §1
[3] = Cytotoxicity against human KB16 cells after 3 days by MTT assay; details: KB16, 72 h; procedure, shortened: as §1

Structure (SMILES)	IC50 [1] [µg/mL]	IC50 [2] [µg/mL]	IC50 [3] [µg/mL]
C=C1CCC[C@H]2[C@](C)(Cc3cc(C(=O)OC)cc(OC(C)=O)c3OC(C)=O)[C@@H](C)CC[C@]12C	1.9 (≈ 4.16 µM)	1.5 (≈ 3.29 µM)	1.8 (≈ 3.94 µM)
C=C1CCC[C@H]2[C@](C)(CC3=C(O)C(=O)C=C(OC)C3=O)[C@@H](C)CC[C@]12C [ILIMAQUINONE]	0.2 (≈ 0.558 µM)	0.4 (≈ 1.12 µM)	0.7 (≈ 1.95 µM)
C=C1CCC[C@H]2[C@](C)(Cc3cc(C(=O)OC)cc(O)c3O)[C@@H](C)CC[C@]12C [DICTYOCERATIN A]	1.4 (≈ 3.76 µM)	0.7 (≈ 1.88 µM)	1.4 (≈ 3.76 µM)
C=C1CCC[C@H]2[C@](CO)(Cc3cc(C(=O)OC)cc(OC)c3O)[C@@H](C)CC[C@]12C [POLYFIBROSPONGOL B]	1 (≈ 2.48 µM)	1 (≈ 2.48 µM)	2 (≈ 4.97 µM)
C=C1CCC[C@H]2[C@](C)(Cc3cc(C(=O)OC)cc(OC)c3O)[C@@H](C)CC[C@]12C [POLYFIBROSPONGOL A]	0.7 (≈ 1.81 µM)	0.6 (≈ 1.55 µM)	1.4 (≈ 3.62 µM)
C=C1CCC[C@H]2[C@](C)(Cc3cc(C(=O)OC)cc(OC)c3OC(C)=O)[C@@H](C)CC[C@]12C [POLYFIBROSPONGOL A MONOACETATE]	3.4	3.1	2.1
C=C1CCC[C@H]2[C@](COC(C)=O)(Cc3cc(C(=O)OC)cc(OC)c3OC(C)=O)[C@@H](C)CC[C@]12C [POLYFIBROSPONGOL B DIACETATE]	> 50	> 50	> 50
